Compounds with a hit are over-represented: about 3.7% of the library has one in this group of screens.
KCNQ1 block – inhibitors of human KCNQ1 channel, primary screen, cell-based, thallium flux, high-throughput | Potassium voltage-gated channel subfamily KQT member 1 (Homo sapiens), P51787 | CHO-K1 KCNQ1, FluxOR thallium flux fluorescence; hits give high values | B-score at 10 µM | actives 1.3% (n = 310,000) | AID 2642, 2010;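 active = compounds whose thallium flux B-score, printed positive for inhibition, exceeds three library SD while starting fluorescence stays within three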;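 also: channel opened by potassium depolarization with thallium stimulus after 20 min compound exposure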
KCNK3 inh – human KCNK3 channel inhibitors, primary screen, CHO cells, FluxOR thallium flux, B-score; actives 0.84% (n = 340,000); AID 602410, 2012; FluxOR fluorescence; hits give low values; Potassium channel subfamily K member 3 (Homo sapiens), O14649; B-score at 10 µM;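 active = B-score under library mean minus 4 SD, starting fluorescence ratio at most library mean plus 5 SD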;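 also: more negative B-score means stronger inhibition of thallium flux through KCNK3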
KCNK9 block – KCNK9 potassium channel inhibitors, primary screen, HEK293 cells, thallium flux; FluxOR thallium flux fluorescence; hits give low values; B-score at 10 µM; actives 1.2% (n = 310,000); AID 488922, 2010;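 active = ratio B-score over 3 SD below the library mean, with starting fluorescence within 5 SD of its mean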;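 also: negative B-score means less thallium flux so channel inhibition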
Kir21 inh – inhibitors of mouse Kir2.1 inward-rectifier potassium channel; Inward rectifier potassium channel 2 (Mus musculus), P35561; AID 1672, 2009; HEK293-Kir2.1, FluxOR thallium flux fluorescence; hits give low values; actives 0.85% (n = 310,000); B-score at 10 µM;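 active = fluorescence ratio B-score at or below minus 3 SD of library scores, with starting-brightness B-score within 2 SD, cut at about -4.2 in these data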;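 also: channel flux triggered by added potassium and thallium sulfate stimulus; B-score of peak minus minimum fluorescence over baseline after thallium stimulus; more negative B-score means stronger Kir2.1 block with less thallium influx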
KCNQ1 act – potentiators or activators of KCNQ1 channel, primary screen, cell-based, thallium flux, high-throughput. Potassium voltage-gated channel subfamily KQT member 1 (Homo sapiens), P51787. CHO-K1 KCNQ1, thallium flux FluxOR fluorescence; hits give high values. B-score at 10 µM. actives 0.35% (n = 310,000);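 active = fluorescence ratio B-score, a plate-corrected score, at least three library SD, with initial intensity B-score within 5 SD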
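Schedule – 37 °C overnight plating, 90-min dark dye load, 20-min compound pretreatment · System – stable KCNQ1 CHO-K1 line · Probe or stimulus – thallium- and potassium-containing depolarizing buffer · Measured by – kinetic FluxOR fluorescence, 10 s baseline plus 110 s post-stimulus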
hERG rescue – hERG rescue from dofetilide block, primary screen, cell-based, CHO-hERG, FluxOR thallium flux, dofetilide IC70. Voltage-gated inwardly rectifying potassium channel KCNH2 (Homo sapiens), Q12809. dofetilide IC70 present. activation (rescue from dofetilide block), less the hit threshold, % at 10 µM. actives 0.51% (n = 310,000). AID 1511, 2009;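 active = activation above the mean of controls blocked by dofetilide plus 5 SD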;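 also: thallium influx through hERG after potassium depolarization seen as dye fluorescence rise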
Target sequence (Q12809 whole entry, looked up): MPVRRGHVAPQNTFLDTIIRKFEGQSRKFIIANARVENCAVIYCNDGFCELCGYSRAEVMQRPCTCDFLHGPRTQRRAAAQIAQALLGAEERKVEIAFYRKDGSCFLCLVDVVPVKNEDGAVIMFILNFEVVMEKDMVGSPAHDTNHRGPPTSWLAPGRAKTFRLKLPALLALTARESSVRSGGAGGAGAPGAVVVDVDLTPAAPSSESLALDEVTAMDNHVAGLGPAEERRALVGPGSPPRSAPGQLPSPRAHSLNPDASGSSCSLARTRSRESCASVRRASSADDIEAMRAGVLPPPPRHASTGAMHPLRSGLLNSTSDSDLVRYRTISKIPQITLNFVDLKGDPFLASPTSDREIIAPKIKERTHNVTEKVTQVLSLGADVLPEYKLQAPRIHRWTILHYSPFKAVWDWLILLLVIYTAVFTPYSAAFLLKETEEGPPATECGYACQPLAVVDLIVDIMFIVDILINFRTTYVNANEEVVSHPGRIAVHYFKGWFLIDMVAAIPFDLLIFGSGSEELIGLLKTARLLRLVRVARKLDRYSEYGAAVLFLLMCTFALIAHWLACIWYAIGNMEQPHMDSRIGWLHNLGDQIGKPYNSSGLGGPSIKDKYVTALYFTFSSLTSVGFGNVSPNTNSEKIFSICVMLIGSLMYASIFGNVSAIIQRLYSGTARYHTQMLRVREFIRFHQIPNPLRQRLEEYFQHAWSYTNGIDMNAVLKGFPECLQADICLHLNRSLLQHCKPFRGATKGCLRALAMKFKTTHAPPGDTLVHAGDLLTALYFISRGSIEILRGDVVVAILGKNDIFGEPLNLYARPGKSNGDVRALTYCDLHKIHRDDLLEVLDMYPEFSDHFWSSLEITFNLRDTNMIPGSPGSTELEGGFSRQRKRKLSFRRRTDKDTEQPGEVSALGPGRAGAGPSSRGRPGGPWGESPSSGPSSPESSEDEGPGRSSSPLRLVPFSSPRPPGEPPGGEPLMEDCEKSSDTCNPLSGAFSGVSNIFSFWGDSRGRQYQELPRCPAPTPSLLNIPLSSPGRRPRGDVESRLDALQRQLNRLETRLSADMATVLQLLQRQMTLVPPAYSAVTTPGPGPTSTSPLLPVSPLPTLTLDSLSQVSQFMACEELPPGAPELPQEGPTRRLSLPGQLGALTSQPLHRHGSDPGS
KCNK9 inh conf – KCNK9 potassium channel inhibitors, confirmation, HEK293 cells, thallium flux, duplicate; shares compounds with KCNK9 block; AID 492992, 2010; actives 43% (n = 4,900); FluxOR thallium flux fluorescence; inhibition, % at 10 µM;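 active = thallium signal inhibited by more than 5 SD of the compound-free buffer control wells, on both duplicate plates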;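 also: 0% = assay buffer control wells without compound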
Kir21 sel – mouse Kir2.1 channel inhibition, confirmation, selectivity assay for KCNK9 modulator project, cell-based, HEK293, thallium flux; Kir2.1 cells, FluxOR thallium flux fluorescence; inhibition, % at 10 µM; actives 4% (n = 4,900); shares compounds with KCNK9 block;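 active = thallium signal drop more than 5 SD beyond the mean of the no-compound control wells, seen in both duplicate plates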;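 also: signal is fluorescence rise after thallium addition divided by baseline fluorescence; plate controls were assay buffer only for no effect and full block by chlorpromazine control for full effect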
HEK293 Tl ctr – thallium flux in non-induced HEK293 cells, confirmation, counter-screen for KCNK9 inhibitor project, cell-based, second counter screen, non-induced KCNK9-HEK293; shares compounds with KCNK9 block; FluxOR thallium flux; inhibition, % at 10 µM; actives 40% (n = 4,900); AID 492997, 2010;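 active = thallium signal drop beyond 5 SD of the untreated control mean, on both duplicate plates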;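 also: plate controls were buffer only IC0 wells for no effect and SID17386958 at its maximal inhibitory level for full effect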
KCNK3 confirm – retest of human KCNK3 channel inhibitors, confirmation, CHO cells, FluxOR thallium flux, triplicate. shares compounds with KCNK3 inh. FluxOR fluorescence; 0% buffer, 100% carvedilol maximal block. ratio percent of control, % at 10 µM. actives 99% (n = 2,400). AID 651638, 2012;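 active = ratio percent of control, averaged over triplicates, above buffer control mean plus 5 SD, cut at about 64% in these data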;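 also: ratio is the fluorescence rise from min to max over baseline after thallium stimulus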
KCNK3 noninduced – thallium flux inhibition in non-induced cells, primary screen, counter-screen for KCNK3 inhibitor project, cell-based, non-induced KCNK3 line, FluxOR thallium, triplicate. thallium flux ratio (lower = more inhibition) at 10 µM. shares compounds with KCNK3 inh. actives 40% (n = 2,400). non-induced KCNK3 parental cells; hits give low values;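 active = thallium flux ratio, averaged over three wells, more than 5 SD below the buffer control mean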;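 also: host cells are CHO cells without KCNK3 induction; ratio is peak minus trough fluorescence over baseline then normalized to buffer controls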
Active calls of the source: *; i = inactive; . = not tested or not shown.

SMILES	KCNQ1 block	KCNK3 inh	KCNK9 block	Kir21 inh	KCNQ1 act	hERG rescue	KCNK9 inh conf	Kir21 sel	HEK293 Tl ctr	KCNK3 confirm	KCNK3 noninduced
CCOC(=O)c1c(-c2ccccc2)oc2ccc(OC)cc12	i	i	i	-0.55	i	-2	.	.	.	.	.
CC(Nc1nc(-c2ccccc2)nc2ccccc12)c1ccccc1 (stereo not given)	i	-11*	-8.9*	0.45	i	-20	i	i	36%*	102*	i
COc1ccc(F)cc1S(=O)(=O)NCCCn1ccnc1	i	i	i	-0.23	i	-5	.	.	.	.	.
COc1ccc(CSc2nc(C)cc(C)c2S(C)(=O)=O)cc1	i	-11*	-11*	-3.6	i	-4	40%*	i	34%*	111*	i
CCCCNC(=O)c1onc(CSc2cccc3ccccc23)c1C(=O)O	i	i	i	-1.5	i	-14	i	i	i	.	.
COc1ccc(-c2csc3ncn(-c4ccccc4OC)c(=O)c23)cc1OC	i	i	i	-2.4	i	-2	.	.	.	.	.
Cn1c(=O)c(/C=C/c2ccc(F)cc2)nc2ccccc21	i	i	i	0.71	i	-7	.	.	.	.	.
O=C(Nc1ccc(Br)cc1)/C(=C/c1cccc([N+](=O)[O-])c1)NC(=O)C1CCCCC1	i	-9.4*	-9.7*	-0.34	i	-2	50%*	i	34%*	107*	0.15*
CCOC(=O)N1CCN(c2nc(-c3cccs3)nc3ccccc23)CC1	i	-10*	-8.9*	0.42	i	-6	i	i	i	104*	0.15*
Cc1ccc(S(=O)(=O)N(C)C)cc1NC(=O)c1cc(C(C)(C)C)nn1Cc1ccccc1	i	-12*	-16*	-0.96	i	-5	40%*	i	33%*	128*	0.14*
CCOC(=O)C1CCN(C(=O)COc2cc(C)c(Br)cc2C)CC1	i	-11*	i	0.92	i	-8	i	i	i	78*	i
CC(=O)NNC(=O)c1[nH]c2ccc(Cl)cc2c1-c1ccccc1	i	i	i	0.74	i	-1	.	.	.	.	.
CC(OC(=O)Nc1ccccc1)C(=O)OC1CCCCC1 (stereo not given)	.	i	.	.	.	.	.	.	.	.	.
COc1ccc(O)c(/C=N/Nc2nc(C)cc(-c3ccccc3)n2)c1	i	-10*	-15*	0.4	i	-13	51%*	i	23%*	120*	0.14*
